# Source: PubChem (several laboratories)
# DAGLB inhibitor: diacylglycerol lipase beta (human) inhibition | HEK293T DAGLB membrane lysate, EnzChek fluorogenic substrate | inhibition, % at 5.17 µM | 0.059% of 340,000 active | Q8NCG7; in the data active = inhibition above about 34%
# Target sequence (Q8NCG7 whole entry, looked up): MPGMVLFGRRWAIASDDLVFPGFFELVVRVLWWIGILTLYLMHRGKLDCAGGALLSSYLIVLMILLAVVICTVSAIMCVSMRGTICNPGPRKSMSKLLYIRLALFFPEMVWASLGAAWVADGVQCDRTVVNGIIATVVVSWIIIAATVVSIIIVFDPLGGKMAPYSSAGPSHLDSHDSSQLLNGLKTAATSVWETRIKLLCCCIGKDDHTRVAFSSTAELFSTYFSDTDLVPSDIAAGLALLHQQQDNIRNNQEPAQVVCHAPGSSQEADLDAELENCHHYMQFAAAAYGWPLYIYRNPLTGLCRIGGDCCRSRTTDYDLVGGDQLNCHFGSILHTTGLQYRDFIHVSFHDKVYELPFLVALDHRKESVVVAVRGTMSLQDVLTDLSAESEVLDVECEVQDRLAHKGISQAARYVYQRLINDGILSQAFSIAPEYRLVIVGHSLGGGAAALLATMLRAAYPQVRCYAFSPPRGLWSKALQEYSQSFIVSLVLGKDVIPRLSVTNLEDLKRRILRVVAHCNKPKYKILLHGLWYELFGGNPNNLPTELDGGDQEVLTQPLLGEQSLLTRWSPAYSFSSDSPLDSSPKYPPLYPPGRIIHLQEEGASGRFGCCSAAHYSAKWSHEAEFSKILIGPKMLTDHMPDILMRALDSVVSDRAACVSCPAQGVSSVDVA
# Cneo AK release: causes C. neoformans cell lysis; adenylate kinase release luminescence, 4 h; normalised: neutral wells 0, clomiphene wells 100; lysis activity, % at 15 µM; 0.2% of 360,000 active;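 active = mean lysis activity across replicates of at least 80%, whatever share of replicates individually reach that level; inactive = mean lysis activity below 80%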
#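 Material: C. neoformans cells | Amount: Yeast cell density of 5 × 10^6 cells/mL | Medium: Fresh YPD growth medium | Dosing: Single dose | Times: Static 4 h at 37 °C with compound, 1 h detection | Detection: AK luminescence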
# SKN-1 block: blocks SKN-1 activity in C. elegans; C. elegans VP596 Pgst-4::GFP/RFP ratio, acrylamide-induced, 24 h; inhibition, % at 21.8 µM; 0.49% of 360,000 active; AID 624304;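 active = interference check ratio from 0.5 to 1.5 plus GFP to RFP signal ratio inhibition reaching or exceeding a fixed threshold, cut at about 30% in these data, passing the limit was not always enough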
# iPSC survival up: enhancers of human iPSC single-cell survival; 0.044% of 360,000 active; hiPSC single-cell survival, ATPlite luminescence; 100% = ROCK inhibitor wells, 0% = DMSO; survival enhancement, % at 20 µM; in the data active = survival enhancement above about 18%;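 note: cells exposed to compounds for 16 hours before the ATP read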
# Ecoli rRNA inh: inhibits bacterial ribosomal RNA function over humanized ribosomes | AID 720706 | E. coli WT GFP vs humanized-ribosome RFP mutants, fluorescence, 24 h; hits give low values; DMSO median 0, no signal -100 | 1.6% of 350,000 active | GFP signal change (wild-type ribosome), % (concentration not given with the values);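 active = significant combined selectivity score with lowered wild-type GFP, culture density cut under 30%, mutant RFP and density less affected; inactive = any of these conditions unmet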
# MT1-MMP act inh: inhibitors of human MT1-MMP activation; 0.061% of 360,000 active; GFP/RFP ratio change, % at 20 µM; P50281; HT1080 RFP-PRO-GFP cells, GFP/RFP ratio fluorescence, overnight; percent of plate control window, DMSO zero;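 active = GFP/RFP ratio change of at least 30% with cell ATP level not reduced by more than half and red fluorescence within 50% of control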
#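 Assay system: RFP-PRO-GFP reporter HT1080 cells; read-out basis: GFP/RFP fluorescence ratio; benchmarks: DMSO wells and RFP-L50D-GFP cells; doses: 20 µM single dose, 1% DMSO; schedule: overnight cell settling, then overnight compound exposure, 37 °C, 5% CO2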
# HepG2 cytotox: cytotoxic compounds in HepG2 cells | shares compounds with Ecoli rRNA inh | HepG2 viability, ATP luminescence, 72 h | activity change, negative = cytotoxicity, unspecified at 26 µM | 30 tested, under 10 active | AID 743480;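 active = compounds whose fitted half-maximal signal-loss concentration is at most twice their highest valid dose; inconclusive = flat curve with 30 to 70% signal loss, or poor fit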
# AID977621: growth inhibition of wild-type GFP E. coli, dose response, H69 mutant RFP, cherry-pick; shares compounds with Ecoli rRNA inh; E. coli wild-type GFP strain growth, fluorescence, 24 h; activity change, negative = inhibition at 50 µM; 1,900 tested, under 10 active; AID 977621;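 active = Wild-type ribosome reporter drop at least double the humanized mutant ribosome reporter drop, growth loss under a set limit; inconclusive = no clear call, values can overlap the other calls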;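 note: wild-type GFP and H69 mutant RFP strains grown together 50/50 in each well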
# AID977628: E. coli growth inhibition, wild-type GFP versus h24 humanized RFP strain, dose response, h24 mutant RFP vs wild-type GFP, cherry-pick; shares compounds with Ecoli rRNA inh; E. coli WT GFP strain growth, fluorescence, 24 h; activity change, negative = inhibition at 50 µM; 1,900 tested, under 10 active;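 active = compound lowering the normal-ribosome reporter at least twice as much as the humanized-ribosome reporter, growth loss under a set limit; inconclusive = no clear call, values can overlap the other calls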;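 note: wild-type GFP and h24 humanized RFP strains co-cultured 1 to 1 per well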
# Hits are given with their value; . = inactive; ? = inconclusive; / = no result given; ! = a repeat was not active. A selection: hits, their analogues and other compounds. The true share with any hit is near 1.8%.
SMILES,DAGLB inhibitor,Cneo AK release,SKN-1 block,iPSC survival up,Ecoli rRNA inh,MT1-MMP act inh,AID977621,AID977628,others
COCc1ccc(C(=O)N2CCCC(C(=O)c3ccc(Cl)cc3C)C2)o1 (stereo not drawn),.,.,.,.,-26,.,.,.,
COc1ccc(C#Cc2ccc([C@@H]3[C@H]4CN(C(=O)Nc5cccc(F)c5)CCCCN4[C@H]3CO)cc2)cc1,/,.,/,/,.,/,/,/,
O=[N+]([O-])c1ccc2nc(-c3ccccc3[N+](=O)[O-])[nH]c2c1,.,/,.,.,-28,.,/,.,
c1ccc2c(c1)nc(N1CCCCCC1)c1ccccc12,.,/,.,.,-31,.,.,/,
CC(C)C#Cc1ccc2c(c1)O[C@@H](CN(C)Cc1ccncc1)[C@H](C)CN([C@@H](C)CO)S2(=O)=O,/,.,/,/,.,/,/,/,
O=c1c2cc(Br)ccc2[nH]c(=S)n1Cc1ccccc1,.,.,.,.,-36,.,.,/,
Cc1ccccc1-c1ccc([C@@H]2[C@@H](CO)N3CCCCN(C(=O)Nc4ccc(F)cc4)C[C@@H]23)cc1,/,.,/,/,-38,/,/,?,
O=C(c1cnc(Cc2c[nH]c3ccccc23)c(I)c1)N1CCCCC1,/,.,.,.,-24,.,.,/,
CC(C)CCC(CCNCc1ccccn1)c1ccc2c(c1)OCO2 (stereo not drawn),.,.,.,.,.,/,/,/,
COc1ccc2c(c1)[nH]c1c(Cl)ncnc12,.,/,.,.,.,.,/,/,
CCC1(C(=O)OC)CCc2c(cc(OC)c3ccccc23)C1=O (stereo not drawn),.,/,.,.,-27,.,.,.,
CCCC(=O)Nc1cccc(C(=O)Nc2ccccc2OCC)c1,/,/,/,/,-27,/,.,.,
C[C@H]1CN([C@@H](C)CO)C(=O)Cc2cc(NS(=O)(=O)c3cn(C)cn3)ccc2O[C@@H]1CN(C)Cc1ccc(C(=O)O)cc1,/,.,/,/,.,/,/,/,
C/C=C/c1ccccc1[C@@H]1[C@@H](CO)N(C(=O)Cc2ccccn2)[C@H]1C#N,/,/,/,/,.,/,/,/,
C[C@H]1CN([C@@H](C)CO)C(=O)c2ccccc2-c2ccccc2CO[C@H]1CN(C)C(=O)c1cc(Cl)cc(Cl)c1,/,/,/,/,.,/,/,/,
NC(=O)C1CCN(C(=O)c2ccc3c(c2)S(=O)(=O)c2ccccc2C3=O)CC1,.,.,.,.,.,.,/,/,
CSCCC1NC(=O)N(C(C)C(=O)Nc2cc(Cl)cc(Cl)c2)C1=O (stereo not drawn),.,.,.,.,-21.4,.,.,.,
C[C@@H]1CCCCO[C@H](CN(C)S(C)(=O)=O)[C@@H](C)CN([C@H](C)CO)C(=O)c2cc(NC(=O)Nc3ccccc3)ccc2O1,/,.,/,/,.,/,/,/,
NC(N)=Nc1ccc(C=C2C=Cc3ccccc32)cc1,.,/,.,.,/,.,/,/,
CCc1ccc(S(=O)(=O)Nc2cc(SCC(=O)O)c(O)c3ccccc23)cc1,.,/,.,.,.,.,/,/,
O=C(O)c1ccc2c(c1)N(Cc1ccccc1)C(=O)c1ccccc1S2,.,.,.,.,-23.6,.,.,/,
COCC#Cc1ccc2c(c1)O[C@H](CN(C)C(=O)c1ccccc1)[C@@H](C)CN([C@H](C)CO)S2(=O)=O,/,.,/,/,-19!,/,.,.,
C[C@@H]1CCCCO[C@@H](CN(C)C(=O)c2ccccc2)[C@@H](C)CN([C@H](C)CO)C(=O)c2cc(NC(=O)c3ccccc3)ccc2O1,/,.,/,/,.,/,/,/,
Cc1c(C(=O)O)sc2nc(CSc3ncc(C(F)(F)F)cc3Cl)[nH]c(=O)c12,.,/,.,.,-33,.,/,/,HepG2 cytotox=.
Cc1cccc(NC(=O)CN(C)S(=O)(=O)c2cccs2)c1,.,.,.,.,-27.0,.,.,?,
